Activity calls are given as the source filed them. No cut-off for these calls is given here.
How the values were obtained:
Type in all cases: functional, organism-based
Candida albicans [1] = assay: Antifungal activity against Candida albicans ATCC 38245 at 100 ug/ml after 48 hrs
Outline: (§1)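 Yeasts and Aspergillus cultures were dispensed into 96-well plates and compound in DMSO was added (1% DMSO final). Plates were shaken orbitally and OD600 was read at start. After 48 h at 37 °C, humidified, OD600 was read again, and activity was calculated as the change in optical density.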

Nakaseomyces glabratus = assay: Antifungal activity against Candida glabrata NRRL Y-65 at 100 ug/ml after 48 hrs; outline: as §1
Candida parapsilosis = assay: Antifungal activity against Candida parapsilosis ATCC 12969 at 100 ug/ml after 48 hrs; outline: as §1
Acinetobacter baumannii [2] = assay: Antibacterial activity against Acinetobacter baumannii ATCC 19606 at 100 ug/ml after 24 hrs; details: ATCC 19606 = CIP 70.34 = JCM 6841
Outline: (§2)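 Broth growth assay in 96-well plates with test compounds added from DMSO stocks (final DMSO 1%). OD600 was read after brief orbital shaking, then again after 24 h incubation at 37 °C in a humidified incubator. Activity was taken as the change in OD600 between the two readings.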

Acinetobacter baumannii [3] = assay: Antibacterial activity against Acinetobacter baumannii ATCC BAA-1605 at 100 ug/ml after 24 hrs; outline: as §2
Burkholderia cepacia = assay: Antibacterial activity against Burkholderia cepacia ATCC 25608 at 100 ug/ml after 24 hrs; outline: as §2
Enterobacter cloacae = assay: Antibacterial activity against Enterobacter cloacae ATCC 13047 at 100 ug/ml after 24 hrs; outline: as §2
Escherichia coli [4] = assay: Antibacterial activity against Escherichia coli ATCC 10798 at 100 ug/ml after 24 hrs; outline: as §2
Escherichia coli [5] = assay: Antibacterial activity against Escherichia coli ATCC 11775 at 100 ug/ml after 24 hrs; outline: as §2
Pseudomonas aeruginosa = assay: Antibacterial activity against Pseudomonas aeruginosa ATCC 10145 at 100 ug/ml after 24 hrs; outline: as §2
Klebsiella pneumoniae [6] = assay: Antibacterial activity against Klebsiella pneumoniae ATCC 33495 at 100 ug/ml after 24 hrs; outline: as §2
Klebsiella pneumoniae [7] = assay: Antibacterial activity against Klebsiella pneumoniae ATCC 51503 at 100 ug/ml after 24 hrs; outline: as §2
[8] = test system: Staphylococcus epidermidis; assay: Antibacterial activity against Staphylococcus epidermidis ATCC 12228 at 100 ug/ml after 24 hrs; outline: as §2
Staphylococcus aureus [9] = assay: Antibacterial activity against Staphylococcus aureus ATCC 25293 at 100 ug/ml after 24 hrs; outline: as §2
Staphylococcus aureus [10] = assay: Antibacterial activity against Staphylococcus aureus ATCC 700787 at 100 ug/ml after 24 hrs; outline: as §2
Candida albicans [11] = assay: Potentiation of antifungal activity of imidazole against Candida albicans ATCC 38245 by broth microdilution assay
Candida tropicalis = assay: Antifungal activity against Candida tropicalis ATCC 12968 at 100 ug/ml after 48 hrs; outline: as §1
Aspergillus fumigatus [12] = assay: Antifungal activity against Aspergillus fumigatus NRRL A1100 at 100 ug/ml after 48 hrs; outline: as §1
Aspergillus flavus [13] = assay: Antifungal activity against Aspergillus flavus NRRL A1120 at 100 ug/ml after 48 hrs; outline: as §1
Aspergillus flavus [14] = assay: Antifungal activity against Aspergillus flavus NRRL A1120 at 10 ug/ml after 48 hrs; outline: as §1
Pichia kudriavzevii [15] = assay: Antifungal activity against Candida krusei ATCC 27803 at 100 ug/ml after 48 hrs; outline: as §1
Aspergillus fumigatus [16] = assay: Antifungal activity against Aspergillus fumigatus NRRL A1100 at 10 ug/ml after 48 hrs; outline: as §1
Pichia kudriavzevii [17] = assay: Antifungal activity against Candida krusei ATCC 27803 at 10 ug/ml after 48 hrs; outline: as §1

COC(=O)c1coc(Cc2ccccc2)cc1=O was tested, and the inhibition (Candida albicans [1]) was “Active”, the inhibition (Nakaseomyces glabratus) was “Active” and the inhibition (Candida parapsilosis) was “Active”. The inhibition (Acinetobacter baumannii [2]) was “inactive”, the inhibition (Acinetobacter baumannii [3]) was “inactive” and the inhibition (Burkholderia cepacia) was “inactive”. For the same compound, the inhibition (Enterobacter cloacae) was “inactive”, the inhibition (Escherichia coli [4]) was “inactive” and the inhibition (Escherichia coli [5]) was “inactive”. The inhibition (Pseudomonas aeruginosa) was “inactive”, the inhibition (Klebsiella pneumoniae [6]) was “inactive” and the inhibition (Klebsiella pneumoniae [7]) was “inactive”. The inhibition [8] was “inactive”, the inhibition (Staphylococcus aureus [9]) was “inactive” and the inhibition (Staphylococcus aureus [10]) was “inactive”. For the same compound, the Activity (Candida albicans [11]) was “inactive”, the inhibition (Candida tropicalis) was “Active” and the inhibition (Aspergillus fumigatus [12]) was “Active”. The inhibition (Aspergillus flavus [13]) was “Active”, the inhibition (Aspergillus flavus [14]) was “Active” and the inhibition (Pichia kudriavzevii [15]) was “Active”.

With C[C@@H](CC(=O)NC(=O)c1coc(Cc2ccccc2)cc1=O)C(=O)O the inhibition (Acinetobacter baumannii [2]) was “inactive”, the inhibition (Acinetobacter baumannii [3]) was “inactive” and the inhibition (Burkholderia cepacia) was “inactive”. The inhibition (Enterobacter cloacae) was “inactive”, the inhibition (Escherichia coli [4]) was “inactive” and the inhibition (Escherichia coli [5]) was “inactive”. For the same compound, the inhibition (Pseudomonas aeruginosa) was “inactive”, the inhibition (Klebsiella pneumoniae [6]) was “inactive” and the inhibition (Klebsiella pneumoniae [7]) was “inactive”. The inhibition [8] was “inactive”, the inhibition (Staphylococcus aureus [9]) was “inactive” and the inhibition (Staphylococcus aureus [10]) was “inactive”. The Activity (Candida albicans [11]) was “inactive”.

C[C@@H](CC(=O)NC(=O)c1cn(-c2ccccc2)c(Cc2ccccc2)cc1=O)C(=O)O was tested, and the inhibition (Acinetobacter baumannii [2]) was “inactive”, the inhibition (Acinetobacter baumannii [3]) was “inactive” and the inhibition (Burkholderia cepacia) was “inactive”. The inhibition (Enterobacter cloacae) was “inactive”, the inhibition (Escherichia coli [4]) was “inactive” and the inhibition (Escherichia coli [5]) was “inactive”. For the same compound, the inhibition (Pseudomonas aeruginosa) was “inactive”, the inhibition (Klebsiella pneumoniae [6]) was “inactive” and the inhibition (Klebsiella pneumoniae [7]) was “inactive”. The inhibition [8] was “inactive”, the inhibition (Staphylococcus aureus [9]) was “inactive” and the inhibition (Staphylococcus aureus [10]) was “inactive”.

NC(=O)c1cn(-c2ccc(F)cc2)c(Cc2ccccc2)cc1=O was tested, and the inhibition (Acinetobacter baumannii [2]) was “inactive”, the inhibition (Acinetobacter baumannii [3]) was “inactive” and the inhibition (Burkholderia cepacia) was “inactive”. The inhibition (Enterobacter cloacae) was “inactive”, the inhibition (Escherichia coli [4]) was “inactive” and the inhibition (Escherichia coli [5]) was “inactive”. The inhibition (Pseudomonas aeruginosa) was “inactive”, the inhibition (Klebsiella pneumoniae [6]) was “inactive” and the inhibition (Klebsiella pneumoniae [7]) was “inactive”. The inhibition [8] was “inactive”, the inhibition (Staphylococcus aureus [9]) was “inactive” and the inhibition (Staphylococcus aureus [10]) was “inactive”.

COC(=O)[C@@H](C)CC(=O)NC(=O)c1coc(Cc2ccccc2)cc1=O was tested, and the Activity (Candida albicans [11]) was “inactive”.

CCOC(=O)c1coc(-c2ccccc2)cc1=O was tested, and the inhibition (Candida albicans [1]) was “Active”, the inhibition (Nakaseomyces glabratus) was “Active” and the inhibition (Candida parapsilosis) was “Active”. The inhibition (Candida tropicalis) was “Active”, the inhibition (Aspergillus fumigatus [12]) was “Active” and the inhibition (Aspergillus flavus [13]) was “Active”. The inhibition (Aspergillus flavus [14]) was “Active”, the inhibition (Aspergillus fumigatus [16]) was “Active” and the inhibition (Pichia kudriavzevii [15]) was “Active”. The inhibition (Pichia kudriavzevii [17]) was “Active”.

With NC(=O)c1coc(Cc2ccccc2)cc1=O the inhibition (Acinetobacter baumannii [2]) was “inactive”, the inhibition (Acinetobacter baumannii [3]) was “inactive” and the inhibition (Burkholderia cepacia) was “inactive”. The inhibition (Enterobacter cloacae) was “inactive”, the inhibition (Escherichia coli [4]) was “inactive” and the inhibition (Escherichia coli [5]) was “inactive”. The inhibition (Pseudomonas aeruginosa) was “inactive”, the inhibition (Klebsiella pneumoniae [6]) was “inactive” and the inhibition (Klebsiella pneumoniae [7]) was “inactive”. For the same compound, the inhibition [8] was “inactive”, the inhibition (Staphylococcus aureus [9]) was “inactive” and the inhibition (Staphylococcus aureus [10]) was “inactive”. The Activity (Candida albicans [11]) was “inactive”.

From ChEMBL document CHEMBL1909539, “Reappraising the structures and distribution of metabolites from black aspergilli containing uncommon 2-benzyl-4H-pyran-4-one and 2-benzylpyridin-4(1H)-one systems” (J Nat Prod, 2011)
